Paper PMC10633881 (ACS Omega, 2023)
Residues, ends and D or L forms follow the SMILES beside them. No end group written: not given here.

Legend:
K562 cells [1] = assay: LDH leakage assay; assay type: cell-based, human; settings: 10 μM peptide, 24 h, serum-free medium
In short: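 K562 cells were seeded in 96-well plates for 24 h, then incubated 24 h with peptide in serum-free medium using a kit. Plates were spun at 400g for 5 min. Supernatant was mixed with LDH detection solution and shaken 30 min at room temperature, then read at 490 nm. Untreated wells = no leakage; LDH-releasing reagent = 100% leakage.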

[2] = system: cancer cells and murine fibroblasts; settings: read-out: antiproliferative activity IC50 values; against cancer cells and murine fibroblasts; cited from earlier work
MCF-7 cells = assay: Cell viability, CCK-8 method; assay type: cell-based, human; settings: 10 μM peptide, 24 h, CCK8
In short: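 MCF-7 cells (MEM, 10% FBS, 37 °C, 5% CO2) were seeded at 5×10^3 cells/well in 96-well plates. After 24 h, the medium was removed and replaced with MEM containing peptide. After 24 h at 37 °C, viability was read by CCK-8.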

K562 cells [3] = assay: Cell viability, CCK-8 method; assay type: cell-based, human; settings: 10 μM peptide, 24 h, CCK8
In short: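 K562 cells (IMDM, 10% FBS, 37 °C, 5% CO2) were seeded at 5×10^3 cells/well in 96-well plates. After 24 h, IMDM containing peptide was added without removing the medium. After 24 h at 37 °C, viability was read by CCK-8.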

Serum stability assay = assay type: in vitro ADME; settings: peptide solution (10 mM), 37 °C, supernatant analysed by RP-HPLC

Row | Compound | LDH leakage (cell membrane destruction) (K562 cells [1]) | IC50 [2] | anticancer activity in the preliminary screening, compared with F1, MCF-7 cells (MCF-7 cells) | anticancer activity in the preliminary screening, compared with F1, K562 cells (K562 cells [3]) | peptide degraded after incubation in 10% serum for 1 h (Serum stability assay)
1 | FIGTLIPLALGALTKLFK-NH2 [F1, Figainin 1, reference compound] | destroyed cell membranes | 10.5 to 13.7 µM | – | – | –
2 | CCCCCCCCCC(=O)N[C@@H](Cc1ccccc1)C(=O)N[C@H](C(=O)NCC(=O)N[C@H](C(=O)N[C@@H](CC(C)C)C(=O)N[C@H](C(=O)N1CCC[C@H]1C(=O)N[C@@H](CC(C)C)C(=O)N[C@@H](C)C(=O)N[C@@H](CC(C)C)C(=O)NCC(=O)N[C@@H](C)C(=O)N[C@@H](CC(C)C)C(=O)N[C@H](C(=O)N[C@@H](CCCCN)C(=O)N[C@@H](CC(C)C)C(=O)N[C@@H](Cc1ccccc1)C(=O)N[C@@H](CCCCN)C(N)=O)[C@@H](C)O)[C@@H](C)CC)[C@@H](C)O)[C@@H](C)CC [A-10] (HELM PEPTIDE1{[CCCCCCCCCC(=O)[*:2]].F.I.G.T.L.I.P.L.A.L.G.A.L.T.K.L.F.K.[am]}$$$$V2.0) | stronger than that of F1 | – | strongest anticancer activity | strongest anticancer activity | hardly degraded
